# Active and inactive are the calls of the source. The rule behind the calls is not given here.
# What was measured:
# [1] = target: T1, Sodium channel protein type 3 subunit alpha (Homo sapiens, UniProt Q9NY46); assay: Inhibition of Nav1.3 (unknown origin) expressed in HEK293 cells assessed as inhibition of sodium current incubated for 3 to 3.5 mins by electrophysiology assay; assay type: cell-based
# Outline: (§1)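 HEK293 cells stably expressing NaV1.3, grown in DMEM-F12 with 10% FBS at 37 °C, dissociated at 50–70% confluency; IonWorksHT planar patch clamp at 21–23 °C, amphotericin perforated access; intracellular K-gluconate 100, KCl 40, MgCl2 3.2, EGTA 3, HEPES 5 mM, pH 7.3.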
# Target sequence in this assay (Q9NY46 whole entry): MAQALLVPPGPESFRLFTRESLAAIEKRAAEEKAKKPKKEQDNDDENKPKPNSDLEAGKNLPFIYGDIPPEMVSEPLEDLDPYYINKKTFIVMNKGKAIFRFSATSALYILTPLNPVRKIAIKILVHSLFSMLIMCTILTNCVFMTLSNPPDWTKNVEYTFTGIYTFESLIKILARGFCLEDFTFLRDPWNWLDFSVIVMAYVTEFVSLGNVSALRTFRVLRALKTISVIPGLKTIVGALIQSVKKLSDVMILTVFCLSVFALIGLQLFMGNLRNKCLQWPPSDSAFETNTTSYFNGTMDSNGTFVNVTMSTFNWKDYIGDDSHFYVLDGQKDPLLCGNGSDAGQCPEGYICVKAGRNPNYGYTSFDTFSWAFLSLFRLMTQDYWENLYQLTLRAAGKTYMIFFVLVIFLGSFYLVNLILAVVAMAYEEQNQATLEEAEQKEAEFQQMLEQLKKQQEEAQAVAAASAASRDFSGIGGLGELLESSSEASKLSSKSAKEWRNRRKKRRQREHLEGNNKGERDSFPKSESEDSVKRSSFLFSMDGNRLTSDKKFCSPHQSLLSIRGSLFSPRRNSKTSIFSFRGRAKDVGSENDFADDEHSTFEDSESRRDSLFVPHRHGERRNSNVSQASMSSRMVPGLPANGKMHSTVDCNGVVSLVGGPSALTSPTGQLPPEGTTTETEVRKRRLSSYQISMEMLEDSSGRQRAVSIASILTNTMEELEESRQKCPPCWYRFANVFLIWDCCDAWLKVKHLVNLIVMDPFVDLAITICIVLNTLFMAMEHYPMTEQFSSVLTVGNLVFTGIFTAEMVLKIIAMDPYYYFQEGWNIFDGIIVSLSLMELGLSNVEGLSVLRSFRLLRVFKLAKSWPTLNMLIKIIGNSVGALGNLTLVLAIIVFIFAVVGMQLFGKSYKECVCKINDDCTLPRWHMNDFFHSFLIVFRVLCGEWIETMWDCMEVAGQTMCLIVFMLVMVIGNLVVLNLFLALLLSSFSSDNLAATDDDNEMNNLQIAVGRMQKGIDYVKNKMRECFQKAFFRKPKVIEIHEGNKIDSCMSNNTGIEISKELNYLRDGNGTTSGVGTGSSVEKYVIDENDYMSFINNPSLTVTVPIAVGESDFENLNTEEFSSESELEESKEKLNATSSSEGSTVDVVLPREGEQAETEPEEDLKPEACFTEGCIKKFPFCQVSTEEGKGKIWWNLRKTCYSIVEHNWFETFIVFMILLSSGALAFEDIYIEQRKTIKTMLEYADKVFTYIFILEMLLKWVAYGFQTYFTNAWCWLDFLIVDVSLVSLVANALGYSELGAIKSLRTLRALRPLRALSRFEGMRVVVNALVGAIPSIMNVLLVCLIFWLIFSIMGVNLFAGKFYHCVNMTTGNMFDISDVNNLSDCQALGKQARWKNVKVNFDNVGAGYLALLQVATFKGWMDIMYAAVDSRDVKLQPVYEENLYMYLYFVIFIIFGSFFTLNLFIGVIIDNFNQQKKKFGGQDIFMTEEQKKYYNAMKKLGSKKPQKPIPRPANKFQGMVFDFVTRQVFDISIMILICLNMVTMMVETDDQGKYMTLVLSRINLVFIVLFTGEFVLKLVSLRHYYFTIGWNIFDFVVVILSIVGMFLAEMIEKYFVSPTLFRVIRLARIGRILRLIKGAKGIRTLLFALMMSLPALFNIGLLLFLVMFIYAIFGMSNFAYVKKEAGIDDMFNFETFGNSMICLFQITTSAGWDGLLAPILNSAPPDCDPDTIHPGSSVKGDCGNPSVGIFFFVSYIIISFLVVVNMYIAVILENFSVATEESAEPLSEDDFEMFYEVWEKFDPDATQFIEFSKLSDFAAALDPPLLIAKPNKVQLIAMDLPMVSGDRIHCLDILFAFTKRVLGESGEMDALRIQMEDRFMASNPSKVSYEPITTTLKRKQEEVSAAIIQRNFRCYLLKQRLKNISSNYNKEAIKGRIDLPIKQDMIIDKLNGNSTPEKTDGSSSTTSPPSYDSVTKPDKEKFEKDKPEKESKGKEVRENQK
# [2] = target: T1, Sodium channel protein type 3 subunit alpha; assay: Inhibition of Nav1.3 (unknown origin) expressed in HEK293 cells assessed as 15% inhibition of sodium current incubated for 3 to 3.5 mins by electrophysiology assay; assay type: cell-based; outline: as §1
# Target sequence in this assay (Q9NY46 whole entry, looked up): as the sequence (Q9NY46 whole entry) above
# [3] = target: Voltage-gated inwardly rectifying potassium channel KCNH2 (Homo sapiens, UniProt Q12809); assay: Inhibition of human ERG; details: for inhibition (INH): human
# Homo sapiens = species: Homo sapiens; assay: Selectivity ratio of UD15 to IC50 of Nav1.3 (unknown origin) expressed in HEK293 cells; assay type: cell-based
# [4] = Fraction unbound in rat brain; assay type: ADME, tissue-based
# [5] = Fraction unbound in rat plasma; assay type: ADME, cell-free
# [6] = Oral bioavailability in rat at 3 mg/kg; assay type: ADME, organism-based; details: in vivo
# [7] = Total blood clearance in rat blood at 0.5 mg/kg, iv; assay type: ADME, organism-based
# [8] = Ratio of drug level in brain to blood in rat; assay type: ADME, tissue-based; details: read-out: Kbb
# Rattus norvegicus = assay: Antinociceptive activity in rat model of chronic constriction injury-induced neuropathic pain assessed as inhibition of CCI-induced mechanical allodynia at 30 mg/kg, po BID administered 22 days post surgery and measured on day 1, 6 and 8; assay type: functional, organism-based
# Outline: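 Chronic constriction injury model of neuropathic pain. Dosed orally twice daily as the positive-control arm of a study that also tested 0.5 and 5 mg/kg oral BID groups. Dosing started during day 22. Mechanical allodynia was measured on dosing days 1, 6 and 8.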
# [9] = Fraction unbound in rat blood; assay type: ADME, tissue-based
# Chain of Voltage-gated inwardly rectifying potassium channel KCNH2 (Q12809 whole entry): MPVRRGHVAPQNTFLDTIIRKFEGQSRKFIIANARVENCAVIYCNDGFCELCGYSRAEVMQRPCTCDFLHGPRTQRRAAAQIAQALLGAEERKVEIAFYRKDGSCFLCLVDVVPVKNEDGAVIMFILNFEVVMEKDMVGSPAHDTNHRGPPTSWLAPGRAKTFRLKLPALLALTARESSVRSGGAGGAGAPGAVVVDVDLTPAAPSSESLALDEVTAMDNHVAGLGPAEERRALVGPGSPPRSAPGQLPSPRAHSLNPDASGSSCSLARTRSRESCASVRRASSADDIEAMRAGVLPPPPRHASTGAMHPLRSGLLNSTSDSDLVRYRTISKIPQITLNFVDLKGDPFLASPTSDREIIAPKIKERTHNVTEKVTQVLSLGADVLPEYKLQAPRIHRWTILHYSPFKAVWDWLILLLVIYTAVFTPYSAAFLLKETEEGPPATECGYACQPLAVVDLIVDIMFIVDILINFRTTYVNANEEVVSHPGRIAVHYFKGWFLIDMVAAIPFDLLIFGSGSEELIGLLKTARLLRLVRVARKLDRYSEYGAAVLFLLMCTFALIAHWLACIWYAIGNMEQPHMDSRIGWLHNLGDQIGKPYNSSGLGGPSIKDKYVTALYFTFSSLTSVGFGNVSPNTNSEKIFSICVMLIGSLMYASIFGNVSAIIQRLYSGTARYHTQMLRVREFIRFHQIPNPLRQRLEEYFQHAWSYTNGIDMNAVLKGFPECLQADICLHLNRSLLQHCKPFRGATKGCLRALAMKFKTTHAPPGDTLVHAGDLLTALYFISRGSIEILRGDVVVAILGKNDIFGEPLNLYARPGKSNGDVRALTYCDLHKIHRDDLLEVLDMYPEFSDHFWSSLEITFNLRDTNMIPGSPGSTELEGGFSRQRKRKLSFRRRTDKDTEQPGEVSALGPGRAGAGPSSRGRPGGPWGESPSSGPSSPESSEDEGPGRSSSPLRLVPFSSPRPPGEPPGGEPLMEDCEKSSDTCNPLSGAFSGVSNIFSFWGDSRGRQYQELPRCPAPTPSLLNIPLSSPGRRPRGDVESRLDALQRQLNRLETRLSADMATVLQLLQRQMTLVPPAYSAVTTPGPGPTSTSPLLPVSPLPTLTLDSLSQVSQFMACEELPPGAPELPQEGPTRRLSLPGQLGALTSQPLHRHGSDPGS
Structure (SMILES),IC50 [1],log(activity) [2],IC50 [3],Selectivity ratio (Homo sapiens),further results
NC(=O)CN1CCCc2cc(OCc3ccccc3F)ccc2C1,> 79.4 µM,–,–,–,–
NC(=O)[C@@H]1CSc2cc(OCc3ccccc3F)ccc2CN1,> 100 µM,-4.7,–,–,–
NC(=O)C1CCC(c2ccc(OCc3ccccc3F)cc2)N1 (configuration not stated),63.1 to 100 µM,-5.4,–,–,–
NC(=O)[C@@H]1CC[C@H](c2ccc(Oc3cccc(F)c3)cc2)N1,100 µM,-5.5,7.94 µM,29,–
NC(=O)[C@@H]1CC[C@H](c2cccc(Oc3ccccc3)c2)N1,> 100 µM,-4.7,63.1 µM,–,–
C[C@H](NC1CCCc2cc(OCc3ccccc3F)ccc21)C(N)=O (some centres not stated),63.1 µM,-5.6,–,24,inhibition (INH) [3]: Active
NC(=O)[C@@H]1CC[C@H](c2ccc(OCc3ccccc3F)cc2F)N1,> 100 µM,-5.6,12.6 µM,42,fraction unbound [4]: 0.009
"C[C@@H](C(N)=O)N1CCCC1c1ccc(OCc2ccccc2F)cc1 (single isomer, unassigned; isomer 2) [listing 1 of 2 here]",39.8 µM,–,–,–,–
NC(=O)CNC1CCc2cc(OCc3ccccc3F)ccc21 (configuration not stated),31.6 µM,-5.5,–,1.3,inhibition (INH) [3]: Active
NC(=O)[C@@H]1CCC[C@H](c2ccc(OCc3cccc(F)c3)cc2)N1 (stereo in doubt),39.8 µM,-5.4,31.6 µM,7,fraction unbound [5]: 0.04; fraction unbound [4]: 0.01
N#Cc1ccc(COc2ccc([C@H]3CC[C@@H](C(N)=O)N3)cc2)cc1,> 63.1 µM,-5,7.94 µM,–,–
N#Cc1ccccc1COc1ccc([C@H]2CC[C@@H](C(N)=O)N2)cc1,> 63.1 µM,-5.3,15.8 µM,–,bioavailability [6]: 39%; fraction unbound [5]: 0.12; clearance [7]: 37 mL/min/kg; Kp [8]: 0.8; fraction unbound [4]: 0.063
C[C@@H](C(N)=O)N1CCCC1c1ccc(OCc2ccccc2F)cc1 (some centres not stated) [listing 1 of 2 here],–,-5.5,–,14,–
O=C1NCCC1NCc1ccc(OCc2ccccc2F)cc1 (configuration not stated),126 µM,-4.8,–,8,–
NC(=O)CN1Cc2ccc(OCc3ccccc3F)cc2C1,> 100 µM,–,–,–,–
C[C@@H](Oc1ccc([C@H]2CC[C@@H](C(N)=O)N2)cc1)c1ccccc1,31.6 µM,-5.5,3.98 µM,9,–
NC(=O)[C@@H]1CC[C@H](c2ccc(OCc3ccc(F)cc3)cc2)N1,> 63.1 µM,-5,7.94 µM,–,bioavailability [6]: 31%; clearance [7]: 91 mL/min/kg; Kp [8]: 3.5
NC(=O)C1Cc2cc(OCc3ccccc3F)ccc2CN1 (configuration not stated),20 µM,-4.8,–,1.3,–
"C[C@@H](C(N)=O)N1CCCC1c1ccc(OCc2ccccc2F)cc1 (single isomer, unassigned; isomer 2) [listing 2 of 2 here]",–,-5.9,–,29,–
NC(=O)[C@@H]1CC[C@H](c2ccc(Oc3ccccc3)cc2)N1,100 µM,-5.4,12.6 µM,31,bioavailability [6]: 25%; clearance [7]: 40 mL/min/kg; Kp [8]: 4.8
CC(C(N)=O)N1CCOc2cc(OCc3ccccc3F)ccc2C1 (configuration not stated),> 63.1 µM,-4.6,–,–,–
N#Cc1cc([C@H]2CC[C@@H](C(N)=O)N2)ccc1OCc1ccccc1F,> 50.1 µM,-4.8,–,–,–

Structure (SMILES),IC50 [1],log(activity) [2],IC50 [3],Selectivity ratio (Homo sapiens),further results
C[C@@H](C(N)=O)N1CCc2cc(OCc3ccccc3F)ccc2C1,> 79.4 µM,–,–,–,–
C[C@@H](C(N)=O)N1CCCC1c1ccc(OCc2ccccc2F)cc1 (some centres not stated) [listing 2 of 2 here],50.1 µM,–,–,–,inhibition (INH) [3]: Active
COc1cc([C@H]2CC[C@@H](C(N)=O)N2)ccc1OCc1ccccc1F,63.1 µM,-5.2,3.98 µM,10,fraction unbound [4]: 0.033
CN1[C@@H](c2ccc(OCc3ccccc3F)cc2)CC[C@H]1C(N)=O,> 100 µM,-4.4,50.1 µM,2,–
NC(=O)[C@@H]1CC[C@H](c2ccc(OCc3ccccc3F)cn2)N1,63.1 µM,-4.8,15.8 µM,6,–
O=C1CN(Cc2ccc(OCc3ccccc3F)cc2)CCN1,> 79.4 µM,–,–,–,–
NCC1(CC(=O)O)CCCCC1,–,–,–,–,Activity (Rattus norvegicus): Active
NC(=O)[C@H]1CCC[C@@H](c2ccc(OCc3cccc(F)c3)cc2)N1 (stereo in doubt),39.8 µM,-5.4,3.16 µM,11,–
NC(=O)CNCc1ccc(OCc2ccccc2F)cc1,50.1 µM,-5.4,–,11,–
N#Cc1cccc(COc2ccc([C@H]3CC[C@@H](C(N)=O)N3)cc2)c1,> 63.1 µM,-5.2,–,–,–
NC(=O)[C@@H]1CSC[C@H](c2ccc(OCc3cccc(F)c3)cc2)N1 (racemic),> 89.1 µM,< -4.05,–,–,–
NC(=O)[C@@H]1CC[C@H](c2ccc(OCc3cccc(F)c3)cc2)N1,> 100 µM,-5.5,3.16 µM,–,fraction unbound [5]: 0.033; fraction unbound [4]: 0.01
C[C@H](NC1CCOc2cc(OCc3ccccc3F)ccc21)C(N)=O (some centres not stated),> 79.4 µM,–,–,–,–
N#Cc1ccccc1Oc1ccc([C@H]2CC[C@@H](C(N)=O)N2)cc1,> 100 µM,-4.6,3.98 µM,–,fraction unbound [9]: 0.12; fraction unbound [4]: 0.076
CNC(=O)[C@@H]1CC[C@H](c2ccc(OCc3ccccc3F)cc2)N1,> 63.1 µM,-5.3,25.1 µM,–,fraction unbound [4]: 0.015
NC(=O)[C@@H]1CC[C@H](c2ccc(Oc3ccc(F)cc3)cc2)N1,> 100 µM,-5.3,5.01 µM,–,fraction unbound [5]: 0.11; fraction unbound [4]: 0.016
NC(=O)[C@H]1CC[C@H](c2ccc(OCc3ccccc3F)cc2)N1,> 79.4 µM,-5.4,6.31 µM,–,–
NC(=O)[C@@H]1CC[C@@H](c2ccc(OCc3ccccc3F)cc2)N1,100 µM,-5.5,5.01 µM,–,–
NC(=O)[C@@H]1CC[C@H](c2ccc(OCc3ccccc3)cc2)N1,> 63.1 µM,-5.6,7.94 µM,37,–
NC(=O)CN1CCOc2cc(OCc3ccccc3)ccc2C1,> 79.4 µM,–,–,–,–
NC(=O)[C@H]1CC[C@@H](c2ccc(OCc3ccccc3F)cc2)N1,63.1 µM,-5.4,10 µM,–,–
NC(=O)[C@@H]1CCCN1Cc1ccc(OCc2ccccc2F)cc1,79.4 µM,-5.8,–,64,inhibition (INH) [3]: Active
